The text below walks through data of ChEMBL document CHEMBL4699557, “Structure activity relationship of novel antiviral nucleosides against Enterovirus A71” (Bioorg Med Chem Lett, 2020).

Usually CC50 stands for the concentration at which the toxic effect on the cells reaches its halfway point. One may read the EC50 as the concentration that produces a half-maximal response. Usually Ki stands for a measure of affinity in units of concentration, obtained from inhibition or displacement. As a reminder, the EC90 is the concentration needed for an effect of 90%. Broadly, the IC50 is the point on the concentration scale where inhibition reaches its midpoint.

Series [1] relates to Vero 76. As to the kind of experiment: (§1) Cytotoxicity against monkey Vero 76 cells by neutral red uptake assay. Format: cell-based. The following applies: chlorocebus sabaeus, vero 76.
Series [2] is described as follows: in vitro. As to conditions: monkey, Vero 76 cells.
For series [3], the system named is Enterovirus A71. As to the kind of experiment: microbe, parasite or virus in culture. Format: functional, organism-based, Tainin/4643/98, Vero 76. As to conditions: Enterovirus A; for EC50: Tainin/4643/98, Vero 76, 72 h.
Series [4] has as its system Vero 76. As to the kind of experiment: (§2) Cytotoxicity against monkey Vero 76 cells by microscopic analysis. Format: cell-based. As to conditions: chlorocebus sabaeus, vero 76.
In series [5] the test system is Enterovirus A71. The series can be described thus: microbe, parasite or virus in culture. In kind it is functional, organism-based. As to conditions: Enterovirus A, Tainin/4643/98, Vero 76, 72 h.
Series [6] can be described thus: in vitro. As to conditions: monkey, Vero 76 cells. The source holds these as a separate data set.
The next series deals with Tacaribe virus. As to the kind of experiment: Antiviral activity against Tacaribe virus. In kind it is functional, organism-based. The following applies: Mammarenavirus tacaribeense.
For series [7], the target named is 5-hydroxytryptamine receptor 2B (Homo sapiens, UniProt P41595). As to the kind of experiment: Binding affinity to 5HT2B (unknown origin).
In series [8] the test system is RD. The series can be described thus: Cytotoxicity against human RD cells by neutral red uptake assay. In kind it is cell-based.
In series [9] the test system is Poliovirus 1. The series can be described thus: Antiviral activity against Poliovirus 1 Mahoney infected in monkey Vero 76 cells assessed as reduction in virus yield by visual inspection method. In kind it is functional, organism-based. The following applies: Enterovirus C. A digest of the protocol: (§3)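 Cell-based inhibition of virus replication. Vero 76 cells for Coxsackie B3 and poliovirus 1; RD cells for enterovirus 68. Two read-outs: visual scoring of virus yield reduction and neutral red uptake for cytopathic effect. EC50 is reported, and EC90 for some visual values.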

In series [10] the test system is enterovirus D68. The series can be described thus: Antiviral activity against Enterovirus D68 US/KY/14-18953 infected in RD cells assessed as reduction in virus yield by visual inspection method. Format: functional, organism-based. As to conditions: Enterovirus D, US/KY/14-18953, RD. In a few lines: as §3
In series [11] the test system is Coxsackievirus. The series can be described thus: Antiviral activity against Coxsackie virus B3 HA 201 933 infected in Vero 76 cells assessed as reduction in virus yield by visual inspection method. Format: functional, organism-based. The following applies: B3 HA 201 933, Vero 76. A digest of the protocol:
as §3

Series [12] has as its system enterovirus D68. As to the kind of experiment: Antiviral activity against Enterovirus D68 US/KY/14-18953 strain infected in RD cells assessed as reduction in virus-induced cytopathic effect by neutral red uptake assay. The following applies: Enterovirus D, US/KY/14-18953, RD. Format: functional, organism-based. A digest of the protocol: as §3
On the technique in general: Cytopathic effects are the visible damage that an infection or toxin causes in cultured cells.

A short description of series [13]: Selectivity index, ratio of CC50 for monkey Vero 76 cells to EC50 for Poliovirus 1 Mahoney. In kind it is toxicity. The following applies: read-out: Ratio CC50/EC50. In a few lines: (§4)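 Selectivity index calculated as CC50/EC50, both from the same cell line and the same read-out (visual or neutral red).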
Series [14] relates to Coxsackievirus. The series can be described thus: Antiviral activity against Coxsackie virus B3 HA 201 933 infected in Vero 76 cells assessed as reduction in virus-induced cytopathic effect by neutral red uptake assay. As to conditions: B3 HA 201 933, Vero 76. Format: functional, organism-based. A digest of the protocol:
as §3

A short description of series [15]: Selectivity index, ratio of CC50 for human RD cells to EC50 for Enterovirus D68 US/KY/14-18953 by neutral red uptake assay. In kind it is toxicity. The following applies: read-out: Ratio CC50/EC50. In a few lines:
as §4

Series [16] is described as follows: Selectivity index, ratio for CC50 of monkey Vero 76 cells to EC50 for Coxsackie virus B3 HA 201 933 by neutral red uptake assay. Format: toxicity. The following applies: read-out: Ratio CC50/EC50. In a few lines:
as §4

A short description of series [17]: Selectivity index, ratio of CC50 for monkey Vero 76 cells to EC50 for Poliovirus 1 Mahoney by neutral red uptake assay. In kind it is toxicity. The following applies: read-out: Ratio CC50/EC50. In a few lines: as §4
In series [18] the test system is RD. The series can be described thus: Cytotoxicity against human RD cells by microscopic based visual inspection method. Format: cell-based.
Series [19] is described as follows: Selectivity index, ratio for CC50 of monkey Vero 76 cells to EC50 for Coxsackie virus B3 HA 201 933 by visual inspection method. Format: toxicity. As to conditions: read-out: Ratio CC50/EC50. A digest of the protocol:
as §4

The subject of series [20] is Poliovirus 1. The series can be described thus: Antiviral activity against Poliovirus 1 Mahoney infected in monkey Vero 76 cells assessed as reduction in virus-induced cytopathic effect by neutral red uptake assay. In kind it is functional, organism-based. As to conditions: Enterovirus C. In a few lines: as §3
The nature of series [21]: Selectivity index, ratio of CC50 for human RD cells to EC50 for Enterovirus D68 US/KY/14-18953 strain. In kind it is toxicity. A digest of the protocol: as §4
Series [22] has as its system Enterovirus A71. As to the kind of experiment: Antiviral activity against Enterovirus 71. In kind it is functional, organism-based. The following applies: Enterovirus A.
The nature of series [23]: Inhibition of capsid protein VP1 in Enterovirus 71. Details: species or system Enterovirus A71.
In series [24] the test system is Respiratory syncytial virus. As to the kind of experiment: Antiviral activity against Respiratory syncytial virus. Format: functional, organism-based.
Series [25] is described as follows: as §1. As to conditions: chlorocebus sabaeus, Vero 76 cells. In kind it is cell-based.
A short description of series [26]: as §2. In kind it is cell-based. The following applies: chlorocebus sabaeus, Vero 76 cells.

The source made the active and inactive calls. No cut-off for these calls is given here.

Sequence of 5-hydroxytryptamine receptor 2B (P41595 whole entry): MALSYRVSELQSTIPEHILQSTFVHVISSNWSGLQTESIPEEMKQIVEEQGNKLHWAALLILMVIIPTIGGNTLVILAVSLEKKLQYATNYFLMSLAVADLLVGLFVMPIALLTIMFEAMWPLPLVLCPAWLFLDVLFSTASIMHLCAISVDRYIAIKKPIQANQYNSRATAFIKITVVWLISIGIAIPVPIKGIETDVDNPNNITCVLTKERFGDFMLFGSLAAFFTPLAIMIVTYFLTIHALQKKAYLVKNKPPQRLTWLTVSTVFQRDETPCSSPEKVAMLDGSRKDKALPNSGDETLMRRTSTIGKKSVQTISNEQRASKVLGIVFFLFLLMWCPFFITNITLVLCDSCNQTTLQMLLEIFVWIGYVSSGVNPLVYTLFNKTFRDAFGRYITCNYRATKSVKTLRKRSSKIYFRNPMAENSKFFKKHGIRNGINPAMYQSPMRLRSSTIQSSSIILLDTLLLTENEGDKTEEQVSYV

Regarding `CC(C)[C@@H](Nc1nc(Cl)nc2c1ncn2[C@H]1[C@H](O)[C@H](O)[C@]2(CCl)C[C@H]12)C1CC1`, the CC50 with Vero 76 [1] was 27 µM; with Vero 76 [4], 32 µM. Also, the selectivity ratio came out at 7.4 in the series “in vitro [2]” and 6.9 in “in vitro [6]”. Moreover, the EC50 with Enterovirus A71 [3] stood at 4.3 µM; in the series with Enterovirus A71 [5], 3.9 µM.

For the compound `OC[C@@]12C[C@@H]1[C@@H](n1cnc3c(NC(C4CC4)C4CC4)nc(Cl)nc31)[C@H](O)[C@@H]2O`, the CC50 with Vero 76 [1] was 68 µM; in the series on Vero 76 [4] it was greater than 100 µM. In the series on Tacaribe virus, the outcome was inactive.

Consider `CC(C)[C@@H](Nc1nc(I)nc2c1ncn2[C@H]1[C@H](O)[C@H](O)[C@]2(CO)C[C@H]12)C1CC1`, for which the CC50 with Vero 76 [1] was 46 µM; in the series with Vero 76 [4], 100 µM. In addition, the selectivity ratio in the series “in vitro [2]” is 5.6; in “in vitro [6]”, 2.3. Moreover, the figures for the EC50 in the series on Enterovirus A71 [3] and in the series on Enterovirus A71 [5] were 18 µM and 20 µM, respectively. In series [7], this compound yielded a Ki of 0.17 µM.

`CC(C)S(=O)(=O)n1c(N)nc2ccc(/C(=N/O)c3ccccc3)cc21` [ENVIROXIME]: the CC50 with RD [8] turned out to be 1.5 µM; in the series on RD [18], 4.2 µM. Also, the EC50 in the series with Poliovirus 1 [9] is 0.015 µM; in the series on enterovirus D68 [10], 0.032 µM; in the series with Coxsackievirus [11], less than 0.01 µM; in the series with enterovirus D68 [12], 0.032 µM; in the series with Coxsackievirus [14], less than 0.01 µM; in the series on Poliovirus 1 [20], less than 0.01 µM. For the same compound, the selectivity ratio is greater than 670 in series [13]; 47 in series [15]; greater than 450 in [16]; greater than 490 in series [17]; greater than 1000 in series [19]; 130 in [21] (read-out: Ratio CC50/EC50).

For `OC[C@H]1O[C@@H](n2cnc3c(NCc4cccc(C(F)(F)F)c4)ncnc32)[C@H](O)[C@@H]1O`, in the series with Enterovirus A71 [22], the EC50 was found to be 0.068 µM.

For the compound `CC(C)[C@@H](Nc1nc(Cl)nc2c1ncn2[C@H]1[C@H](O)[C@H](O)[C@]2(CF)C[C@H]12)C1CC1`, the CC50 in the series with RD [8] came to 42 µM; in the series on Vero 76 [1], 33 µM; with Vero 76 [4], 36 µM; in the series with RD [18], 42 µM. The concentration for an effect of 90% (EC90) in the series on enterovirus D68 [10] turned out to be 7.7 µM. Besides, the selectivity ratio in “in vitro [2]” came to 10; in series [15], 2.6; in “in vitro [6]” it was 11; in series [21] (read-out: Ratio), 5.4. Also, the EC50 in the series with enterovirus D68 [12] amounted to 16 µM; with Enterovirus A71 [5], 3 µM. This compound also showed a Ki in series [7] of 0.934 µM.

As for `CC(C)[C@@H](Nc1nc(Cl)nc2c1ncn2[C@H]1[C@H](O)[C@H](O)[C@@H]2C[C@@H]21)C1CC1`, the CC50 with Vero 76 [1] and in the series with Vero 76 [4] was greater than 50 µM each time. The selectivity ratio is greater than 3.1 in the series “in vitro [2]” and greater than 4.2 in the series “in vitro [6]”. Moreover, the EC50 with Enterovirus A71 [3] is 16 µM; with Enterovirus A71 [5], 12 µM.

For the compound `CCn1nnc(-c2ccc(OCCC(C)CCN3CCN(c4ccncc4)C3=O)cc2)n1` (configuration not stated), in [23], the midpoint of inhibition, the IC50, lay at 0.0008 µM.

Consider `O[C@@H]1[C@H](O)[C@@H]2C[C@@H]2[C@H]1n1cnc2c(NC(C3CC3)C3CC3)nc(Cl)nc21`, for which the CC50 in the series with RD [8] was 41 µM; in the series with Vero 76 [1], 34 µM; with Vero 76 [4] it was greater than 100 µM; in the series on RD [18] it was 41 µM. Moreover, the result in series [24] was inactive. The EC90 in the series on enterovirus D68 [10] is 15 µM. Moreover, the selectivity ratio is greater than 28 in “in vitro [2]”, 4.4 in series [15], 10 in “in vitro [6]” and 2.7 in [21] (read-out: Ratio). In addition, the figures for the EC50 in the series with Enterovirus A71 [3], with enterovirus D68 [12] and with Enterovirus A71 [5] were 3.6 µM, 9.3 µM and 3.4 µM, respectively.

`OC[C@@]12C[C@@H]1[C@@H](n1ccc3c(NC(C4CCC4)C4CCC4)nc(Cl)nc31)[C@H](O)[C@@H]2O`: the results for the CC50 in series [25] and in [26] were 86 µM and greater than 100 µM, respectively. The selectivity ratio in the series “in vitro [2]” is greater than 3.1; in “in vitro [6]”, 3.6. For the same compound, the EC50 in the series on Enterovirus A71 [3] came out at 32 µM.

As to `CC(C)[C@@H](Nc1nc(Cl)nc2c1ncn2[C@H]1[C@H](O)[C@H](O)[C@]2(CN=[N+]=[N-])C[C@H]12)C1CC1`, the CC50 in the series with Vero 76 [1] and with Vero 76 [4] was 32 µM in each case. In addition, the selectivity ratio in “in vitro [2]” was found to be 6; in the series “in vitro [6]”, 6.7. Moreover, the EC50 with Enterovirus A71 [3] amounted to 5.3 µM; with Enterovirus A71 [5], 4.8 µM.

`OC[C@@]12C[C@@H]1[C@@H](n1cnc3c(N[C@H](C4CCC4)C4CC4)nc(Cl)nc31)[C@H](O)[C@@H]2O`: the CC50 in the series with Vero 76 [1] was 14 µM; with Vero 76 [4], greater than 50 µM. Moreover, the selectivity ratio in the series “in vitro [2]” is greater than 3.1; in the series “in vitro [6]” it was 1.5. Moreover, the EC50 in the series on Enterovirus A71 [3] was found to be 16 µM; in the series on Enterovirus A71 [5], 9.3 µM.

On to `CC(C)[C@@H](Nc1nc(Cl)nc2c1ncn2[C@H]1[C@H](O)[C@H](O)[C@]2(CO)C[C@H]12)C1CC1`, for which the CC50 is greater than 100 µM with RD [8], 24 µM with Vero 76 [1], 24 µM in the series with Vero 76 [4] and greater than 100 µM with RD [18]. The EC50 with Poliovirus 1 [9] was determined as 28 µM; with enterovirus D68 [10] it was 32 µM; with Coxsackievirus [11], 16 µM; in the series with enterovirus D68 [12], 32 µM; in the series on Enterovirus A71 [5] it was 9.1 µM; in the series with Coxsackievirus [14], 16 µM. Moreover, the EC50 in the series on Poliovirus 1 [20] is 27 µM. The same compound displayed an EC90 in the series with Enterovirus A71 [3] (Tainin/4643/98, Vero 76, time 72 hrs) of 7.7 µM.
